Laboratory results: ChEMBL document CHEMBL1629506, “Design, synthesis and structure-activity relationship study of novel pyrazole-based heterocycles as potential antitumor agents” (Eur J Med Chem, 2010)

Experiments:
OVCAR-3 = assay: Growth inhibition of human OVCAR3 cells after 48 hrs by sulforhodamine B assay; assay type: functional; conditions: OVCAR-3, 48 h
In short: (§1)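 Cells were plated at 5000–40,000 cells/well, depending on doubling time, and preincubated 24 h at 37 °C in 5% CO2. Time-zero plates were TCA-fixed at drug addition. Compounds were dissolved in DMSO and tested at five concentrations (10-fold or ½-log dilutions) for 48 h. Cells were fixed with cold TCA, stained with 0.4% sulforhodamine B and read at 515 nm. GI50 was taken as the concentration giving 50% growth.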

[1] = Acute toxicity in mouse after 24 hrs; assay type: organism-based; conditions: in vivo
In short: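 Adult mice of both sexes, acclimatized 1 week (12 h light/dark, 21–23 °C), fasted 12 h before dosing. 30 mice in 6 groups of 5 each got a single oral gavage dose, at different dose levels, of a fine-powder aqueous suspension. LD50 was determined, with values as group means of five mice.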

OVCAR-4 = assay: Growth inhibition of human OVCAR4 cells after 48 hrs by sulforhodamine B assay; assay type: functional; conditions: OVCAR-4, 48 h; in short: as §1
OVCAR-5 = assay: Growth inhibition of human OVCAR5 cells after 48 hrs by sulforhodamine B assay; assay type: functional; conditions: OVCAR-5, 48 h; in short: as §1
T47D = assay: Growth inhibition of human T47D cells after 48 hrs by sulforhodamine B assay; assay type: functional; in short: as §1
SK-OV-3 = assay: Growth inhibition of human SKOV3 cells after 48 hrs by sulforhodamine B assay; assay type: functional; conditions: SK-OV-3, 48 h; in short: as §1
Rattus norvegicus [2] = assay: Antiestrogenic activity in Sprague-Dawley rat assessed as reduction in estradiol induced uterine weight upto 0.06 ug, po after 8 days; assay type: functional; design: scale not given: the % may be the effect or the level left
In short: (§2)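 Immature ovariectomized female Sprague-Dawley rats (~55 g), groups of 12. Estradiol 0.03–0.05 given s.c. daily for 7 days, with test compound or letrozole reference at various doses up to 0.06 per animal, given orally in 0.5% carboxymethylcellulose. Controls received estradiol alone. Uterine weights were taken on day 8 and group means expressed as % reduction versus estradiol-only controls. Potency was taken relative to letrozole.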

NCI/ADR-RES = assay: Growth inhibition of human NCI/ADR-RES cells after 48 hrs by sulforhodamine B assay; assay type: functional; in short: as §1
MDA-N = assay: Growth inhibition of human MDA-N cells after 48 hrs by sulforhodamine B assay; assay type: functional; in short: as §1
MCF7 = assay: Growth inhibition of human MCF7 cells after 48 hrs by sulforhodamine B assay; assay type: functional; conditions: MCF7, 48 h; in short: as §1
MDA-MB-435 = assay: Growth inhibition of human MDA-MB-435 cells after 48 hrs by sulforhodamine B assay; assay type: functional; conditions: MDA-MB-435, 48 h; in short: as §1
Rattus norvegicus [3] = assay: Antiestrogenic activity in Sprague-Dawley rat assessed as reduction in estradiol induced uterine weight 0.06 ug, po after 8 days relative to letrozole; assay type: functional; in short: as §2
OVCAR-8 = assay: Growth inhibition of human OVCAR8 cells after 48 hrs by sulforhodamine B assay; assay type: functional; conditions: OVCAR-8, 48 h; in short: as §1
MDA-MB-231 = assay: Growth inhibition of human MDA-MB-231cells after 48 hrs by sulforhodamine B assay; assay type: functional; conditions: MDA-MB-231, 48 h; in short: as §1
IGROV-1 = assay: Growth inhibition of human IGROV1 cells after 48 hrs by sulforhodamine B assay; assay type: functional; conditions: IGROV-1, 48 h; in short: as §1
BT-549 = assay: Growth inhibition of human BT549 cells after 48 hrs by sulforhodamine B assay; assay type: functional; conditions: BT-549, 48 h; in short: as §1
[4] = Growth inhibition of human Hs 578T cells after 48 hrs by sulforhodamine B assay; assay type: functional; in short: as §1

Row | Structure (SMILES) | GI50 (OVCAR-3) | LD50 at 24 h [1] | GI50 (OVCAR-4) | GI50 (OVCAR-5) | GI50 (T47D) | GI50 (SK-OV-3) | Activity (Rattus norvegicus [2]) | GI50 (NCI/ADR-RES) | GI50 (MDA-N) | GI50 (MCF7) | GI50 (MDA-MB-435) | potency ratio vs letrozole (Rattus norvegicus [3]) | GI50 (OVCAR-8) | GI50 (MDA-MB-231) | GI50 (IGROV-1) | GI50 (BT-549) | GI50 [4]
1 | N#Cc1c(C(=O)/C=C/N2CCOCC2)nn(-c2ccccc2)c1-c1ccccc1 | 21.5 µM | 463 mg/kg | 62.8 µM | 90.8 µM | > 100 µM | 33.8 µM | 43.43% | > 100 µM | 38.4 µM | 5.49 µM | > 100 µM | 2 | > 100 µM | > 100 µM | 88 µM | 41.4 µM | > 100 µM
2 | CC(=O)c1nn(-c2ccccc2)cc1C(=O)c1nn(-c2ccccc2)c(-c2ccccc2)c1C#N | 66.8 µM | 324 mg/kg | 69.8 µM | 34.8 µM | 36.8 µM | 39.8 µM | 32.45% | > 100 µM | 0.077 µM | 25.7 µM | > 100 µM | 1.49 | 62.8 µM | > 100 µM | 96.8 µM | > 100 µM | 6.46 µM
3 | N#Cc1ccc(C(c2ccc(C#N)cc2)n2cncn2)cc1 [LETROZOLE] | 5.87 µM | 253 mg/kg | 0.88 µM | 1.62 µM | 0.44 µM | 1.09 µM | 21.65% | 1.16 µM | 1.61 µM | 0.7 µM | 0.067 µM | 1 | 4.5 µM | 0.15 µM | 0.095 µM | 0.89 µM | 2.17 µM
